Activity calls are given as the source filed them.
What was measured:
[1] = molecular target: GABA-A receptor; anion channel (Rattus norvegicus) (UniProt O09028+P15431+P18506+P18508+P19969+P20236+P23574+P23576+P28471+P28473+P30191+P62813+P63079+P63138+Q91ZM7+Q9ES14); conditions: Brain, Brain membranes
[2] = molecular target: T1, GABA-A receptor; alpha-1/beta-2/gamma-2 (Homo sapiens, UniProt P14867+P18507+P47870); experiment: Displacement of [3H]flunitrazepam from GABA-A receptor alpha-1-beta-2-gamma-2 subunits expressed in Sf9 cells
T1 sequence (P14867 whole entry): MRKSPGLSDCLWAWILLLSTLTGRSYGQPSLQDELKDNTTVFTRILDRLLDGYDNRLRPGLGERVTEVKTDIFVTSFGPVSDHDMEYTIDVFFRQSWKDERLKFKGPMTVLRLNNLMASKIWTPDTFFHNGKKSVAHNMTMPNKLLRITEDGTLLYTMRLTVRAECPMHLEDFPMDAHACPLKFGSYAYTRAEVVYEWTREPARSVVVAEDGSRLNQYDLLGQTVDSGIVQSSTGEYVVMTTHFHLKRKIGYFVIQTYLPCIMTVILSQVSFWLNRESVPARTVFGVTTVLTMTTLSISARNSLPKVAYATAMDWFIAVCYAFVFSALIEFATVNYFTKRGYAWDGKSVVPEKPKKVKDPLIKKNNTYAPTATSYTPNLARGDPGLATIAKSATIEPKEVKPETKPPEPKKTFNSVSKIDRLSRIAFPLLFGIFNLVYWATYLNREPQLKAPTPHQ
T1 sequence (P47870 whole entry): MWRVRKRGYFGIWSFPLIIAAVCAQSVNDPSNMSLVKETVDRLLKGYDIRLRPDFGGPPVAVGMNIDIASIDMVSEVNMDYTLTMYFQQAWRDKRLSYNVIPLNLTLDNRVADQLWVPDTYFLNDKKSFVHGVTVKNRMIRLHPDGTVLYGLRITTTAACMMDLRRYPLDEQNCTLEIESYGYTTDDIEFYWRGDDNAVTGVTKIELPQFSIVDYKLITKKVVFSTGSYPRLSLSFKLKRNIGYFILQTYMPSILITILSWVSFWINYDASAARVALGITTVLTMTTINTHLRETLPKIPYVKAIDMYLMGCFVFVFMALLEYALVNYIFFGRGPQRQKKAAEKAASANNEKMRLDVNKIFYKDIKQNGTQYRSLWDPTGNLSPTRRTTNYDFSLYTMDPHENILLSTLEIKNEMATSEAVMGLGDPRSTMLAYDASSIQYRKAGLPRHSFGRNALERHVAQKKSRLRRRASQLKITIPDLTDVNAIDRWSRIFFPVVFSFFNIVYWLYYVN
T1 sequence (P18507 whole entry): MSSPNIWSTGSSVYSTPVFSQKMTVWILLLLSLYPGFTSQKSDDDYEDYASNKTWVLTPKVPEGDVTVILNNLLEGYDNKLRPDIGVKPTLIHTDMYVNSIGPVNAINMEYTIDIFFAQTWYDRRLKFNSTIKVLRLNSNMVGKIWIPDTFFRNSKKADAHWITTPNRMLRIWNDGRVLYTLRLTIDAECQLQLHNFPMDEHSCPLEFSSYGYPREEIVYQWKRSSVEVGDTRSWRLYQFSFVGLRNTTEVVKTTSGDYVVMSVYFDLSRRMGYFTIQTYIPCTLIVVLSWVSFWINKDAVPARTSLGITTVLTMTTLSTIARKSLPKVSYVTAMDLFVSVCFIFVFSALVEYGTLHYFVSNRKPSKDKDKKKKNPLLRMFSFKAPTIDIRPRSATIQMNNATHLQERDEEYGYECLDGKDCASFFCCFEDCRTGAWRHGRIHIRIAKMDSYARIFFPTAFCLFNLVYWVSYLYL
How it was run: (§1)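 Membranes from Sf-9 cells infected (MOI 3) with baculoviruses for α1, α3 or α6 plus β2 and γ2 subunits, harvested 60 h postinfection. Binding in normal saline with 6 nM [3H]flunitrazepam (α1, α3) or [3H]Ro 15-4513 (α6), 50 µg membrane protein, varying test ligand. Incubated 60 min at 4 °C, filtered, scintillation counted.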

Rattus norvegicus [3] = experiment: Antagonistic activity against metrazole-induced clonic convulsions in rat after ip injection; format: functional
[4] = molecular target: T2, GABA A receptor alpha-6/beta-2/gamma-2 (Homo sapiens, UniProt P18507+P47870+Q16445); experiment: Displacement of [3H]Ro-154513 from GABA-A receptor alpha-6-beta-2-gamma-2 subunits expressed in Sf9 cells
How it was run: as §1

[5] = molecular target: T3, GABA A receptor alpha-3/beta-2/gamma-2 (Homo sapiens, UniProt P18507+P34903+P47870); experiment: (§2) Displacement of [3H]flunitrazepam from GABA-A receptor alpha-3-beta-2-gamma-2 subunits expressed in Sf9 cells
T3 sequence (P47870 whole entry): T1 sequence (P47870 whole entry)
T3 sequence (P18507 whole entry): T1 sequence (P18507 whole entry)
T3 sequence (P34903 whole entry): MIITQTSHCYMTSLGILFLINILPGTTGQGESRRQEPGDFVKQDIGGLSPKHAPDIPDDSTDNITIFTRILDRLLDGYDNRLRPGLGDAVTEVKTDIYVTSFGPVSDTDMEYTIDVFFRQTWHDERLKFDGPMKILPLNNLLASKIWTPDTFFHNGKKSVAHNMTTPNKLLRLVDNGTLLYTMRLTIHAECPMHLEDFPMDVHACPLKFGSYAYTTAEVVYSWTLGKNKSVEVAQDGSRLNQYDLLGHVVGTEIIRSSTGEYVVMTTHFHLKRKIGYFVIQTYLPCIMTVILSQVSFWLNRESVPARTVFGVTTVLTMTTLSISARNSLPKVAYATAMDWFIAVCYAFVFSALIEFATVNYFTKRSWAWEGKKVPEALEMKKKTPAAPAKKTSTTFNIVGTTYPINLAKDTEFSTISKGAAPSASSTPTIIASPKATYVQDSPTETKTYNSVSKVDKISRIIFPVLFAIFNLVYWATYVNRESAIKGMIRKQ
How it was run: as §1

Mus musculus [6] = organism: Mus musculus; experiment: Acute electroshock physical dependence activity was evaluated; IA=Inactive; format: functional, organism-based
How it was run: (§3)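 Male CF-1 mice, 10/group, dosed sc twice daily (0800, and 1600 at twice the 0800 dose) for 3 days. 24 h after last dose, iv flumazenil 2.5 mg/kg in 5% aqueous N,N-dimethylacetamide. Electroshock seizure threshold (MA50) measured 5 min later versus saline-treated, flumazenil-injected controls. Compound scored active if threshold lowered beyond control interval.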

Mus musculus [7] = organism: Mus musculus; experiment: Ethanol potentiation was measured against LORR; format: functional
How it was run: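 Male CF-1 mice given 7.5 mL/kg 50% aqueous ethanol orally with test compound sc simultaneously (in 0.25% aqueous methyl cellulose). After 30 min, scored for loss of traction (hindlimb placement on wire within 10 s) and loss of righting reflex (no righting within 10 s). Six mice/dose; active compounds retested at several doses for ED50.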

[8] = molecular target: T1, GABA-A receptor; alpha-1/beta-2/gamma-2; experiment: (§4) Displacement of [3H]Flunitrazepam from GABA-A receptor alpha-1-beta-2-gamma-2 subunits expressed in Sf9 cells
Mus musculus [9] = experiment: In vivo antagonistic activity against benzodiazepine in mice; format: functional
How it was run: (§5)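 Male CF-1 mice injected ip simultaneously with triazolam 1 mg/kg and test compound starting at […], in 0.25% aqueous methyl cellulose. Loss of traction scored 15 min later. Absence of triazolam effect indicated antagonism; lower doses at 0.5 log intervals then tested to establish ED50.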

[10] = molecular target: GABA-A receptor; anion channel; experiment: Inhibition of [3H]flunitrazepam binding to GABA-A receptor of rat cortical membranes; format: cell membranes, Membrane
Mus musculus [11] = experiment: Ethanol potentiation activity was measured as loss of traction response in male CF-1 mice after oral administration; format: functional
Rattus norvegicus [12] = organism: Rattus norvegicus; experiment: In vitro [36Cl]-uptake in rat cerebrocortical synaptoneurosomes; format: functional; set-up: unit not given here
How it was run: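 Rat cerebrocortical synaptoneurosomes (1 mg protein) preincubated 5 min at 30 °C, then mixed with medium containing 0.2 µCi Na36Cl/mL, 118 mM NaCl, 5 mM KCl, 1.8 mM MgSO4, 20 mM Hepes/Tris pH 7.0, ± drug (methanol ≤0.4%). Uptake stopped after 5 s with ice-cold buffer, rapid filtration, four washes, radioactivity counted.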

[13] = molecular target: T2, GABA A receptor alpha-6/beta-2/gamma-2; experiment: Displacement of [3H]-Ro-15-4513 from GABA-A receptor alpha-6-beta-2-gamma-2 subunits expressed in Sf9 cells
How it was run: as §1

Mus musculus [14] = experiment: In vivo antagonistic activity against benzodiazepine in mice after ip administration; format: functional
How it was run: as §5

Mus musculus [15] = organism: Mus musculus; experiment: Acute electroshock physical dependence activity was evaluated; A=Active; format: functional, organism-based
How it was run: as §3

Mus musculus [16] = experiment: Ethanol potentiation activity was measured as loss of righting reflex in male CF-1 mice after oral administration; format: functional
[17] = molecular target: T1, GABA-A receptor; alpha-1/beta-2/gamma-2; experiment: as §4; set-up: species or system insect
How it was run: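 Equilibrium competition binding on membranes from Sf-9 cells co-infected (MOI 3) with baculoviruses for α1, β2 and γ2 subunits, harvested 60 h postinfection. Assay in normal saline with 6 nM [3H]flunitrazepam, 50 µg membrane protein and varying test ligand concentrations. Incubated 60 min at 4 °C, filtered over glass fiber, washed four times with cold saline, then scintillation counted.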

[18] = molecular target: T3, GABA A receptor alpha-3/beta-2/gamma-2; experiment: as §2; remark: listed apart in the source
How it was run: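 Sf-9 cells were co-infected with baculoviruses for α3, β2 and γ2 subunits at MOI 3 and harvested 60 h postinfection to prepare membranes. Binding used 6 nM [3H]flunitrazepam, 50 µg membrane protein and varying test ligand concentrations in normal saline (NaCl/KCl/MgCl2/CaCl2/Hepes, pH 7.2). Incubation ran 60 min at 4 °C, followed by glass-fibre filtration, four cold-saline washes and scintillation counting.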

[19] = molecular target: GABA-A receptor alpha-1/beta-2/gamma-2 (Homo sapiens); experiment: Binding affinity towards [3H]Fnz in alpha-1-beta-2-gamma-2 subtype was measured
Mus musculus [20] = experiment: Acute electroshock physical dependence activity was evaluated; A=Active at 15 mg/Kg; format: functional, organism-based

T2 sequence (Q16445 whole entry, one chain of several): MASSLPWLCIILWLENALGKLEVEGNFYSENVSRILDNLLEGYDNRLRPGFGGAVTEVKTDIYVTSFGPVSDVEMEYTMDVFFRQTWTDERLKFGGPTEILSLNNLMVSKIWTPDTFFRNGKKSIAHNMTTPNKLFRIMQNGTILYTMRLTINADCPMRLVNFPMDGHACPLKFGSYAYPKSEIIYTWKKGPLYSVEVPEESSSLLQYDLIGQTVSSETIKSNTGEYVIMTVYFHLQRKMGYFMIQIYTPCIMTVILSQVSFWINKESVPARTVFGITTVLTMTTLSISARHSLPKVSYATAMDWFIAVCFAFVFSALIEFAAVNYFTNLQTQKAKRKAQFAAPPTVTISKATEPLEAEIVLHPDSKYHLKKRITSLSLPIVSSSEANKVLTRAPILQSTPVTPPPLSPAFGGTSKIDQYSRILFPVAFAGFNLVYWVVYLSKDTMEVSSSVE

| SMILES | [35S] TBPS shift [1] | Ki [2] [nM] | ED50 (Rattus norvegicus [3]) [mg/kg] | Ki [5] [nM] | Ki [8] [nM] | Ki [10] [nM] | ED50 (Mus musculus [11]) [mg/kg] | 36Cl- uptake (Rattus norvegicus [12]) | Ki [13] [nM] | ED50 (Mus musculus [14]) [mg/kg] | ED50 (Mus musculus [16]) [mg/kg] | also measured |
| --- | --- | --- | --- | --- | --- | --- | --- | --- | --- | --- | --- | --- |
| CC(=O)N1Cc2c(-c3noc(C4CC4)n3)ncn2-c2ccccc21 | 0.94 | 2.7 | 35 |  |  |  |  |  |  |  |  | Ki [4]: 124 nM |
| CC(C)n1c(=O)c2c(-c3noc(C4CC4)n3)ncn2c2ccccc21 [PANADIPLON] | 0.06 |  | 1.6 | 5.7 | 3.5 | 1.6 | 6.6 | 0.04 | 603 |  |  | Activity (Mus musculus [6]): inactive; ED50 (Mus musculus [7]): > 30 mg/kg; ED50 (Mus musculus [9]): 1.7 mg/kg |
| CSC(=O)N1Cc2c(-c3noc(C4CC4)n3)ncn2-c2ccccc21 | 0.92 |  | 6.2 |  |  | 1.3 | 0.3 | 0.73 |  | > 30 | > 30 | Activity (Mus musculus [15]): Active |
| O=C(c1ccccc1)N1Cc2c(-c3noc(C4CC4)n3)ncn2-c2ccccc21 | 0.54 |  | 42 |  | 0.3 |  |  |  | 1140 |  |  |  |
| O=C(N1CCOCC1)N1Cc2c(-c3noc(C4CC4)n3)ncn2-c2cccc(F)c21 | 0.66 |  | 6.2 | 0.51 | 0.17 | 0.48 |  | 0.42 | 13 |  |  | Activity (Mus musculus [15]): Active |
| Cc1cccc2c1N(C(=O)N1CCOCC1)Cc1c(-c3noc(C4CC4)n3)ncn1-2 | 0.51 |  | 5.2 | 30 | 4.7 | 4.6 |  | 0.7 |  |  |  |  |
| CCOC(=O)c1ncn2c1CN(C)C(=O)c1cc(N=[N+]=[N-])ccc1-2 [Ro-154513] |  |  |  |  |  |  |  |  |  |  |  | Ki [17]: 15 nM |
| CN(C)C(=O)N1Cc2c(-c3noc(C4CC4)n3)ncn2-c2ccccc21 [PNU-91571] | 0.69 | 1.7 | 21 |  |  | 1 | 27 | 0.68 |  | 1 | > 30 | Ki [18]: 3.5 nM; Activity (Mus musculus [6]): inactive |
| O=C(N1CCOCC1)N1Cc2c(-c3noc(C4CC4)n3)ncn2-c2ccc(Cl)cc21 | 0.71 | 0.22 |  |  |  | 2.3 |  | 1 |  |  |  | Ki [19]: 2 nM |
| CN1C(=O)CN=C(c2ccccc2)c2cc(Cl)ccc21 [DIAZEPAM] |  |  | 0.5 |  |  |  | 0.54 | 1 | > 7000 |  | 0.86 | Activity (Mus musculus [20]): Active |
| CCNC(=O)N1Cc2c(-c3noc(C4CC4)n3)ncn2-c2ccccc21 | 0.72 | 4.5 | 5.3 |  |  | 3.5 | > 30 | 0.22 |  | > 30 | > 30 | Ki [18]: 15 nM; Activity (Mus musculus [6]): inactive |
| O=C(N1CCOCC1)N1Cc2c(-c3noc(C4CC4)n3)ncn2-c2ccc(F)cc21 | 0.96 |  | 6.2 | 0.7 | 0.3 | 0.68 | 2 | 1.1 |  | 1 | > 30 | A (Mus musculus [15]): Active |

Source: ChEMBL document CHEMBL1129282, “High-affinity partial agonist imidazo[1,5-a]quinoxaline amides, carbamates, and ureas at the gamma-aminobutyric acid A/benzodiazepine receptor complex” (J Med Chem, 1996)
